Test results published in ChEMBL document CHEMBL1123677, “Structure-activity studies of 5-[[4-(4,5-dihydro-2-oxazolyl) phenoxy]alkyl]-3-methylisoxazoles: inhibitors of picornavirus uncoating” (J Med Chem, 1987).
≈ marks a conversion by molar mass, not a printed value. Calls of active or inactive are those of the source. No cut-off for these calls is given here.

How the values were obtained:
Human rhinovirus 1A = assay: Tested for antirhinoviral activity against the rhinovirus serotype 1A; assay type: functional
In short: (§1)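 Selected compounds were tested across a 15-serotype rhinovirus panel: the five secondary serotypes plus 10 more. An MIC was recorded for each serotype. MIC80, the concentration inhibiting 80% of serotypes tested, was also derived from this panel.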

rhinovirus A2 [1] = assay: Antiviral activity determined by ability to inhibit the HRV-2( human rhinovirus type -2) virus by plaque reduction assay in vitro; assay type: functional; settings: Rhinovirus A
In short: (§2)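 Plaque reduction assay against human rhinovirus type 2 (HRV-2), following an earlier reported method. The value is the MIC, the minimum inhibitory concentration.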

rhinovirus A2 [2] = assay: Tested for antirhinoviral activity against the rhinovirus serotype 2; assay type: functional, human rhinovirus type 2; settings: Rhinovirus A; in short: as §1
rhinovirus A21 = assay: Tested for antirhinoviral activity against the rhinovirus serotype 21; assay type: functional; settings: Rhinovirus A; in short: as §1
rhinovirus B86 = assay: Tested for antirhinoviral activity against the rhinovirus serotype 86; assay type: functional; settings: Rhinovirus B; in short: as §1
[3] = tested on: human rhinovirus (15-serotype panel); assay: Antirhinovirus activity was determined by the ability to inhibit the growth of 80% of a panel of 15 human rhinovirus serotypes
rhinovirus A89 = assay: Tested for antirhinoviral activity against the rhinovirus serotype 89; assay type: functional, human rhinovirus type 89; settings: Rhinovirus A; in short: as §1
rhinovirus A1B = assay: Tested for antirhinoviral activity against the rhinovirus serotype 1B; assay type: functional, human rhinovirus type 1b; settings: Rhinovirus A; in short: as §1
rhinovirus A22 = assay: Tested for antirhinoviral activity against the rhinovirus serotype 22; assay type: functional; settings: Rhinovirus A; in short: as §1
rhinovirus A15 = assay: Tested for antirhinoviral activity against the rhinovirus serotype 15; assay type: functional; settings: Rhinovirus A; in short: as §1
rhinovirus A67 = assay: Tested for antirhinoviral activity against the rhinovirus serotype 67; assay type: functional; settings: Rhinovirus A; in short: as §1
rhinovirus A25 [4] = assay: Tested for antirhinoviral activity against the rhinovirus serotype 25; IA is inactive; assay type: functional, organism-based; in short: as §1
rhinovirus A41 = assay: Tested for antirhinoviral activity against the rhinovirus serotype 41; assay type: functional; settings: Rhinovirus A; in short: as §1
rhinovirus B14 = assay: Tested for antirhinoviral activity against the rhinovirus serotype 14; assay type: functional, human rhinovirus type 14; settings: Rhinovirus B; in short: as §1
rhinovirus A50 = assay: Tested for antirhinoviral activity against the rhinovirus serotype 50; assay type: functional; settings: Rhinovirus A; in short: as §1
[5] = Partition coefficient (logP); assay type: physicochemical; settings: octanol/water
rhinovirus A30 = assay: Tested for antirhinoviral activity against the rhinovirus serotype 30; assay type: functional; settings: Rhinovirus A; in short: as §1
rhinovirus A2 [6] = assay: Antirhinovirus activity was assessed and the maximum testable concentration that causes no apparent effects on the cell monolayers was determined against HRV-2 virus in vitro.; assay type: functional, human rhinovirus type 2
rhinovirus B6 = assay: Tested for antirhinoviral activity against the rhinovirus serotype 6; assay type: functional; settings: Rhinovirus B; in short: as §1
Human rhinovirus sp. = assay: Mean of MIC's was determined for the five types of virus like HRV-2, HRV-1A,HRV-22,HRV-41 and HRV-50; assay type: functional
In short: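 MIC measured by plaque reduction against HRV-2 first. The value is the mean of the MICs across these five serotypes.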

rhinovirus A25 [7] = assay: Tested for antirhinoviral activity against the rhinovirus serotype 25; assay type: functional; settings: Rhinovirus A; in short: as §1
rhinovirus A2 [8] = assay: Antirhinovirus activity was determined by the ability to inhibit the HRV-2 (human rhinovirus type -2) virus by plaque reduction assay in vitro; assay type: functional; settings: Rhinovirus A; in short: as §2

Row | MIC (Human rhinovirus 1A) | MIC (rhinovirus A2 [1]) | MIC (rhinovirus A2 [2]) | MIC (rhinovirus A21) | MIC (rhinovirus B86) | MIC80 [3] | MIC (rhinovirus A89) | MIC (rhinovirus A1B) | MIC (rhinovirus A22) | MIC (rhinovirus A15) | MIC (rhinovirus A67) | MIC (rhinovirus A41) | MIC (rhinovirus B14) | MIC (rhinovirus A50) | logP [5] | MIC (rhinovirus A30) | MIC (rhinovirus B6) | MIC (Human rhinovirus sp.) | MIC (rhinovirus A25 [7]) | SMILES | MTL (rhinovirus A2 [6]) | other results
1 | 6.7 µM (≈ 2.31 µg/mL) | 0.3 µM (≈ 0.103 µg/mL) | 0.3 µM (≈ 0.103 µg/mL) | 0.2 µM (≈ 0.0689 µg/mL) | 1.9 µM (≈ 0.654 µg/mL) | 1.9 µM (≈ 0.654 µg/mL) | 0.7 µM (≈ 0.241 µg/mL) | 1.8 µM (≈ 0.62 µg/mL) | 0.8 µM (≈ 0.276 µg/mL) | 0.6 µM (≈ 0.207 µg/mL) | 1 µM (≈ 0.344 µg/mL) | 14 µM (≈ 4.82 µg/mL) | 1.7 µM (≈ 0.585 µg/mL) | 0.4 µM (≈ 0.138 µg/mL) | 3.44 | 0.2 µM (≈ 0.0689 µg/mL) | 1 µM (≈ 0.344 µg/mL) | 4.5 µM (≈ 1.55 µg/mL) | – | COc1cc(C2=NCCO2)ccc1OCCCCCc1cc(C)no1 | 37 µM | IA (rhinovirus A25 [4]): inactive
2 | 2 µM (≈ 0.685 µg/mL) | 0.06 µM (≈ 0.0205 µg/mL) | 0.06 µM (≈ 0.0205 µg/mL) | 0.04 µM (≈ 0.0137 µg/mL) | 1.9 µM (≈ 0.651 µg/mL) | 2 µM (≈ 0.685 µg/mL) | 0.07 µM (≈ 0.024 µg/mL) | 0.09 µM (≈ 0.0308 µg/mL) | 0.1 µM (≈ 0.0342 µg/mL) | 0.4 µM (≈ 0.137 µg/mL) | 0.3 µM (≈ 0.103 µg/mL) | 6.7 µM (≈ 2.29 µg/mL) | 1.1 µM (≈ 0.377 µg/mL) | 0.1 µM (≈ 0.0342 µg/mL) | 4.71 | 0.1 µM (≈ 0.0342 µg/mL) | 3.2 µM (≈ 1.1 µg/mL) | 1.8 µM (≈ 0.616 µg/mL) | 4 µM (≈ 1.37 µg/mL) | CCc1cc(C2=NCCO2)ccc1OCCCCCc1cc(C)no1 | 9.1 µM | –
3 | 2 µM (≈ 0.657 µg/mL) | – | 0.09 µM (≈ 0.0296 µg/mL) | 0.06 µM (≈ 0.0197 µg/mL) | 0.6 µM (≈ 0.197 µg/mL) | 0.6 µM (≈ 0.197 µg/mL) | 0.06 µM (≈ 0.0197 µg/mL) | 0.3 µM (≈ 0.0985 µg/mL) | 0.2 µM (≈ 0.0657 µg/mL) | 0.2 µM (≈ 0.0657 µg/mL) | 0.2 µM (≈ 0.0657 µg/mL) | 4.3 µM (≈ 1.41 µg/mL) | 0.6 µM (≈ 0.197 µg/mL) | 0.3 µM (≈ 0.0985 µg/mL) | 4.4 | 0.05 µM (≈ 0.0164 µg/mL) | 0.6 µM (≈ 0.197 µg/mL) | 1.4 µM (≈ 0.46 µg/mL) | 6.7 µM (≈ 2.2 µg/mL) | Cc1cc(CCCCCOc2ccc(C3=NCCO3)cc2C)on1 | 19 µM | MIC (rhinovirus A2 [8]): 0.1 µM (≈ 0.0328 µg/mL)

Continued, compound first:

Row | SMILES | MIC (Human rhinovirus 1A) | MIC (rhinovirus A2 [1]) | MIC (rhinovirus A2 [2]) | MIC (rhinovirus A21) | MIC (rhinovirus B86) | MIC80 [3] | MIC (rhinovirus A89) | MIC (rhinovirus A1B) | MIC (rhinovirus A22) | MIC (rhinovirus A15) | MIC (rhinovirus A67) | MIC (rhinovirus A41) | MIC (rhinovirus B14) | MIC (rhinovirus A50) | logP [5] | MIC (rhinovirus A30) | MIC (rhinovirus B6) | MIC (Human rhinovirus sp.) | MIC (rhinovirus A25 [7]) | MTL (rhinovirus A2 [6]) | other results
4 | Cc1cc(CCCCCOc2ccc(C3=NCCO3)cc2CO)on1 | – | 7.1 µM (≈ 2.45 µg/mL) | – | – | – | – | – | – | – | – | – | – | – | – | – | – | – | – | – | 9 µM | –
5 | Cc1cc(CCCCCCCOc2ccc(C3=NCCO3)cc2)on1 [DISOXARIL] | – | 3.5 µM (≈ 1.2 µg/mL) | – | – | – | – | – | – | – | – | – | – | – | – | – | – | – | > 18 µM | – | 18 µM | –
6 | Cc1cc(CCCCCOc2ccc(C3=NCCO3)c(C)c2)on1 | – | 0.41 µM (≈ 0.135 µg/mL) | – | – | – | 15 µM (≈ 4.93 µg/mL) | – | – | – | – | – | – | – | – | – | – | – | > 18 µM | – | 19 µM | –
